Measurements pooled from the literature.
Target: Rho-associated protein kinase 2 (ROCK2, Homo sapiens, UniProt O75116)

| SMILES | effect on | method | concentration | remaining binding [%] |
| --- | --- | --- | --- | --- |
| Cn1cc(Cl)c2c(Oc3c(F)cc(Nc4cc(Cl)nc(N)n4)cc3F)ccnc21 | cell-free assay | competition with immobilised ligand | 0.1 µM | 83 |
| COc1ccnn2ncc(-c3ccnc(N(C)C)n3)c12 | binding |  | 1 µM | 100 |
| CC(=O)N1CCC(c2ccc(C(=O)NC(=N)N)cc2C(F)(F)F)CC1 | cell-free assay | competition with immobilised ligand | 1 µM | 100 |
| COc1cnc(Nc2cccc(S(N)(=O)=O)c2)nc1N1CCN(c2ccccc2)C(=O)C1 | binding | competition with immobilised ligand | 1 µM | 78 |
| c1cncc(-c2cccc(Nc3nccc(NC4CCCCC4)n3)c2)c1 | binding | competition with immobilised ligand | 10 µM | 25 |
| CN(C)c1nccc(-c2cnc3ncccn23)n1 | binding |  | 1 µM | 100 |
| O=C(NCCCN1CCOCC1)c1ccc(Nc2ncc(Cl)c(-c3ccc(Cl)s3)n2)cc1 | binding | competition with immobilised ligand | 1 µM | 61 |
| C[C@@H]1CN(c2ccc3ncc(-c4ccc5[nH]nc(C6CC6)c5c4)n3n2)C[C@H](C)O1 | binding | competition with immobilised ligand | 50 nM | 69 |
| C[C@H](c1cccc(C#N)c1)n1cc(Cl)cc(C(N)=O)c1=N | cell-free assay | competition with immobilised ligand | 1 µM | 94 |
| C=CC(=O)N1CCC(C(=O)NCC(=O)N2CCN(c3nc(-c4cnc(N)nc4C(F)F)nc(N4CCOCC4)n3)CC2)CC1 | binding | competition with immobilised ligand | 1 µM | 90 |
| CN1CCN(c2cnc3c(C4CCN(C(=O)c5ccc(OC(F)(F)F)cc5N)CC4)ncnc3c2)CC1 | cell-free assay | competition with immobilised ligand | 1 µM | 100 |
| CN(C)c1nccc(-c2cnn3ncccc23)n1 | binding |  | 1 µM | 84 |
| CCN1CCN(Cc2ccc(C(=O)Nc3ccc(C)c(Oc4ccc5c(c4)CC(=O)N5)c3)cc2C(F)(F)F)CC1 | binding | competition with immobilised ligand | 1 µM | 74 |
| Cc1cnn2ncc(-c3ccnc(N(C)C)n3)c2c1 | binding |  | 1 µM | 95 |
| O=C(c1ccc(Nc2nccc(-c3cc4ccccc4s3)n2)cc1)N1CCC(N2CCCC2)CC1 | binding | competition with immobilised ligand | 1 µM | 7.4 |
| N#Cc1ccccc1CSc1nnc2c(n1)[nH]c1ccccc12 | binding | competition with immobilised ligand | 10 µM | 80 |
